From ChEMBL document CHEMBL3112447, “Discovery of 1-methyl-1H-imidazole derivatives as potent Jak2 inhibitors” (J Med Chem, 2014)
Active and inactive are the calls of the source. No cut-off for these calls is given here.

How the values were obtained:
[1] = target: Tyrosine-protein kinase JAK1 (Mus musculus, UniProt P52332); assay: (§1) Inhibition of Jak1 in mouse BA/F3 cells expressing TEL-Jak1 assessed as inhibition of STAT5 phosphorylation by Western blotting analysis; type: cell-based, BaF3
[2] = target: Tyrosine-protein kinase JAK1 (Mus musculus) (UniProt P52332); assay: as §1; type: cell-based; conditions: BaF3
[3] = target: Vascular endothelial growth factor receptor 2 (Homo sapiens, UniProt P35968); assay: Inhibition of human KDR
Procedure, shortened: (§2)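 Panel of 82 kinases. Radiometric filter-binding assay with ATP at or near Km. Compound tested at 0.01, 0.10 and 1.0 μM. Values expressed as minimum possible fold selectivity against Jak2.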

[4] = system: UKE1; assay: Antitumor activity against human UKE1 cells xenografted in po dosed SCID mouse assessed as tumor growth inhibition administered bid for 14 days; type: functional, organism-based
Procedure, shortened: (§3)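 UKE-1 cells mixed with matrigel implanted subcutaneously in female SCID mice. On day 15, mice randomized at a mean tumor volume of about 150 mm³. Oral gavage twice daily at 3 or 10 mg/kg, or vehicle, for 14 days. Tumor volume and body weight tracked through the dosing phase.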

[5] = Half life in Wistar rat at 10 mg/kg, po and 3 mg/kg, iv; type: ADME, organism-based; conditions: in vivo
Procedure, shortened: (§4)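 Rat pharmacokinetics. Oral dose 10 mg/kg in 0.1% HPMC. IV dose 3 mg/kg in 40% DMA/40% PEG/20% saline. Clearance, half-life, Vdss and oral bioavailability derived from the plasma profiles.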

[6] = target: Casein kinase II subunit alpha (Homo sapiens, UniProt P68400); assay: Inhibition of human recombinant 6 X His-tagged full length CK2alpha expressed in insect sf21 cells using CK2tide as substrate after 20 mins by fluorescence assay
[7] = system: Mus musculus; assay: In vivo inhibition of Jak2 in po dose3d mouse transfected with mouse BA/F3 cells expressing TEL-Jak2 assessed as inhibition of STAT5 phosphorylation after 6 to 12 hrs by Western blotting analysis; type: functional, organism-based; conditions: BaF3
Procedure, shortened: (§5)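 Mice bearing BaF3 TEL-JAK2 cells given a single oral dose of 3, 5 or 10 mg/kg and sacrificed at various times after dosing. Spleen lysates probed for phospho-STAT5 and total STAT5 by Western blot, and pSTAT5 inhibition assessed.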

[8] = target: Protein kinase C zeta type (Homo sapiens, UniProt Q05513); assay: Inhibition of human PKCzeta; procedure, shortened: as §2
[9] = system: Mus musculus; assay: In vivo inhibition of Jak2 in mouse transfected with mouse BA/F3 cells expressing TEL-Jak2 assessed as inhibition of STAT5 phosphorylation at 10 mg/kg, po after 6 hrs by Western blotting analysis; type: functional, organism-based; set-up: dose 10 mg/kg; conditions: BaF3; procedure, shortened: as §5
[10] = system: Mus musculus; assay: Toxicity in SCID mouse xenografted with human UKE1 cells assessed as body weight loss at 10 mg/kg, po bid administered for 14 days measured on day 31 (reference value: 7.1%); type: organism-based; set-up: dose 10 mg/kg, route oral; conditions: in vivo, 336 h; procedure, shortened: as §3
[11] = system: Canis familiaris; assay: AUC (0 to 12 hrs) in beagle dog at 10 mg/kg, po; type: ADME, organism-based, Canis lupus familiaris, Plasma; set-up: time < 12 hr, dose 10 mg/kg, route oral; conditions: in vivo
Procedure, shortened: (§6)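 Male beagle dogs. Oral dose 10 mg/kg in 0.1% HPMC, pH 2. IV dose 2.5 mg/kg in 20% TEG/D5W. […] Clearance, Vdss, half-life and oral bioavailability (F%) derived from the plasma profiles.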

[12] = target: Fibroblast growth factor receptor 1 (Homo sapiens, UniProt P11362); assay: Inhibition of human FGFR1; procedure, shortened: as §2
[13] = target: ALK tyrosine kinase receptor (Homo sapiens, UniProt Q9UM73); assay: Inhibition of human ALK; procedure, shortened: as §2
[14] = system: Mus musculus; assay: In vivo inhibition of Jak2 in mouse transfected with mouse BA/F3 cells expressing TEL-Jak2 assessed as inhibition of STAT5 phosphorylation at 10 mg/kg, po after 12 hrs by Western blotting analysis; type: functional; conditions: BaF3, 12 h; procedure, shortened: as §5
[15] = Clearance in Wistar rat at 10 mg/kg, po and 3 mg/kg, iv; type: ADME, organism-based; conditions: in vivo; procedure, shortened: as §4
[16] = Cytotoxicity against mouse BA/F3 cells expressing TEL-Jak3 after 72 hrs by MTS assay; type: functional; conditions: BaF3, 72 h
Procedure, shortened: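 BaF3 cells transfected with the kinase domain of Jak1, Jak3 or Tyk2 (TEL fusions). Growth inhibition measured as the counter-screen for cellular selectivity.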

[17] = target: Proto-oncogene tyrosine-protein kinase receptor Ret (Homo sapiens, UniProt P07949); assay: Inhibition of human Ret; procedure, shortened: as §2
[18] = target: Tyrosine-protein kinase Fgr (Homo sapiens, UniProt P09769); assay: Inhibition of human Fgr; procedure, shortened: as §2
[19] = target: Tyrosine-protein kinase JAK3 (Mus musculus, UniProt Q62137); assay: (§7) Inhibition of Jak3 in mouse BA/F3 cells expressing TEL-Jak3 assessed as inhibition of STAT5 phosphorylation by Western blotting analysis; type: cell-based, BaF3
[20] = target: Tyrosine-protein kinase JAK3 (Mus musculus) (UniProt Q62137); assay: as §7; type: cell-based; conditions: BaF3
[21] = Volume of distribution at steady state in beagle dog at 2.5 mg/kg, iv; type: ADME, organism-based, Canis lupus familiaris; set-up: dose 2.5 mg/kg, route intravenous; conditions: in vivo, read-out: Vdss; procedure, shortened: as §6
[22] = target: LIM domain kinase 1 (Homo sapiens, UniProt P53667); assay: Inhibition of human LIMK1; procedure, shortened: as §2
[23] = Oral bioavailability in Wistar rat at 10 mg/kg; type: ADME, organism-based; conditions: in vivo; procedure, shortened: as §4
[24] = Antitumor activity against human UKE1 cells xenografted in SCID mouse assessed as tumor growth inhibition at 10 mg/kg, po bid administered for 14 days measured on day 28; type: functional; conditions: read-out: TGI; procedure, shortened: as §3
[25] = Volume of distribution at steady state in Wistar rat at 10 mg/kg, po and 3 mg/kg, iv; type: ADME, organism-based; conditions: in vivo, read-out: Vdss; procedure, shortened: as §4

Sequence of Tyrosine-protein kinase JAK1 (Mus musculus) (P52332 whole entry): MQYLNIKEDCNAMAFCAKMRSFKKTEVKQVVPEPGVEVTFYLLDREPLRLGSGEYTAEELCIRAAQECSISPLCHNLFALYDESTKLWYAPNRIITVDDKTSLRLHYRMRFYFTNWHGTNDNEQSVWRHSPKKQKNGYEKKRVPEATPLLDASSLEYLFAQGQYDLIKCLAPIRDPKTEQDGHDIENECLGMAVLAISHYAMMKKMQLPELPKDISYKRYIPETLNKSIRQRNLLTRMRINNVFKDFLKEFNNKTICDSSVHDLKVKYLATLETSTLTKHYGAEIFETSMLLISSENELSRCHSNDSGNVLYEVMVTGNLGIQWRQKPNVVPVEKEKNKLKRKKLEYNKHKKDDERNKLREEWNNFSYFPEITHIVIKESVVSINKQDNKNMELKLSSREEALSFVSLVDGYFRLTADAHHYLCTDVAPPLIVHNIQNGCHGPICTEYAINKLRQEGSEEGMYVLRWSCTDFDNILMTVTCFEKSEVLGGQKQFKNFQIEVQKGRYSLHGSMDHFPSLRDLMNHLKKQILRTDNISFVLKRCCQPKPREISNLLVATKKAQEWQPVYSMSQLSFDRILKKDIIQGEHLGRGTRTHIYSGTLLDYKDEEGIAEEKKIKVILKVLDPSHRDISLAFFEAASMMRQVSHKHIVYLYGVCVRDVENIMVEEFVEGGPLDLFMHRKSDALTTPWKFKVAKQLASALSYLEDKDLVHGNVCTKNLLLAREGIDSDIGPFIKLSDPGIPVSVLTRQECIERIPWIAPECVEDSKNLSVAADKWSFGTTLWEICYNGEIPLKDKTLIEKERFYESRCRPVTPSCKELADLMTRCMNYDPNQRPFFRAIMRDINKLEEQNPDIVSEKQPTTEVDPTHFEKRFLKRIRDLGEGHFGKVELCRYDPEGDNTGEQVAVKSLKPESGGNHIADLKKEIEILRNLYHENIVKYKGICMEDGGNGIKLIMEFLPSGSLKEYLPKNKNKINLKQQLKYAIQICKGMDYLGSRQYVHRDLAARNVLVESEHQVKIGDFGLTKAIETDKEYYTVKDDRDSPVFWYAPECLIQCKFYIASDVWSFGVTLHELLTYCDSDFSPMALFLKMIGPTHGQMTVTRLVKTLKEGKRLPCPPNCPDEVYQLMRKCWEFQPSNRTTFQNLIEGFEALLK
Sequence of Tyrosine-protein kinase JAK1 (P52332 whole entry): as above
Sequence of Casein kinase II subunit alpha (P68400 whole entry): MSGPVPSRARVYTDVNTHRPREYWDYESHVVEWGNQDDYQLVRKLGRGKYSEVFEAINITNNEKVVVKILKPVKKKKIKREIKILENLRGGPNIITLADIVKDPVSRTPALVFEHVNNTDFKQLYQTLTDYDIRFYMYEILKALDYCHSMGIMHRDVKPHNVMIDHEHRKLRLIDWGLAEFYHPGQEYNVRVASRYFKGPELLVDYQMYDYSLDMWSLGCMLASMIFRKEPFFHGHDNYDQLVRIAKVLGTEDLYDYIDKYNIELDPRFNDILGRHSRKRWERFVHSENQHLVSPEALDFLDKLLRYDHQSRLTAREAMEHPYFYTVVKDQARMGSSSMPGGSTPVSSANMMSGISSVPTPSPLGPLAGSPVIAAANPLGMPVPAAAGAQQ
Sequence of Proto-oncogene tyrosine-protein kinase receptor Ret (P07949 whole entry): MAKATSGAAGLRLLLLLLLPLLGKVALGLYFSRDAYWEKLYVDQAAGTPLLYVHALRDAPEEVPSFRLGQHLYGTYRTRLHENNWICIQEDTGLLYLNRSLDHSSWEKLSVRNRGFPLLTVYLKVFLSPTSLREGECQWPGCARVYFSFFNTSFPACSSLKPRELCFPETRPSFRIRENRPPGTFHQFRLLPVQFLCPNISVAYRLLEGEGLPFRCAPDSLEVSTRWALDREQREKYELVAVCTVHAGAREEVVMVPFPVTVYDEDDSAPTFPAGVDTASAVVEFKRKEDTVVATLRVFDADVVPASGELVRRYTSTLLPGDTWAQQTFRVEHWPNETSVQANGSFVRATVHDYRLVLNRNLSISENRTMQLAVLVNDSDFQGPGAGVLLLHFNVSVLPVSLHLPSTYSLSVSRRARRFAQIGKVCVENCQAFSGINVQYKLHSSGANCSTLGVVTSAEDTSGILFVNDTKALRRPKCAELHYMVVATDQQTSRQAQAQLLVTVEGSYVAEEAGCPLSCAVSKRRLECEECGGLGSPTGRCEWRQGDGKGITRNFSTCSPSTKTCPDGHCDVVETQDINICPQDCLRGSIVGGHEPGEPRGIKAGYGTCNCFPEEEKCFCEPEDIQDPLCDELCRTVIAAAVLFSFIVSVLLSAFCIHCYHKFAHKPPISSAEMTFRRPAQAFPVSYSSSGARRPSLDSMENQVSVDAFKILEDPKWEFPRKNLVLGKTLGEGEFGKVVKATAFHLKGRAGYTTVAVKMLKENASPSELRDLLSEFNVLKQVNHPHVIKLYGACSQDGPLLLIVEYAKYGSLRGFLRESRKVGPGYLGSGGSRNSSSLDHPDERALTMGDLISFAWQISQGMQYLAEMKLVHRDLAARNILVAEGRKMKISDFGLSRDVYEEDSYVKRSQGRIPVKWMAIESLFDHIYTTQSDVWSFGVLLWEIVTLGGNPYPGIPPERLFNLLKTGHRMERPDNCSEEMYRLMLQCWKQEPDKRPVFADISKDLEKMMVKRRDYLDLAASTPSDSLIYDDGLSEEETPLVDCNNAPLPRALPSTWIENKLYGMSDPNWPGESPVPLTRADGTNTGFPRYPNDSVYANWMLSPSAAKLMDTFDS
Sequence of Fibroblast growth factor receptor 1 (P11362 whole entry): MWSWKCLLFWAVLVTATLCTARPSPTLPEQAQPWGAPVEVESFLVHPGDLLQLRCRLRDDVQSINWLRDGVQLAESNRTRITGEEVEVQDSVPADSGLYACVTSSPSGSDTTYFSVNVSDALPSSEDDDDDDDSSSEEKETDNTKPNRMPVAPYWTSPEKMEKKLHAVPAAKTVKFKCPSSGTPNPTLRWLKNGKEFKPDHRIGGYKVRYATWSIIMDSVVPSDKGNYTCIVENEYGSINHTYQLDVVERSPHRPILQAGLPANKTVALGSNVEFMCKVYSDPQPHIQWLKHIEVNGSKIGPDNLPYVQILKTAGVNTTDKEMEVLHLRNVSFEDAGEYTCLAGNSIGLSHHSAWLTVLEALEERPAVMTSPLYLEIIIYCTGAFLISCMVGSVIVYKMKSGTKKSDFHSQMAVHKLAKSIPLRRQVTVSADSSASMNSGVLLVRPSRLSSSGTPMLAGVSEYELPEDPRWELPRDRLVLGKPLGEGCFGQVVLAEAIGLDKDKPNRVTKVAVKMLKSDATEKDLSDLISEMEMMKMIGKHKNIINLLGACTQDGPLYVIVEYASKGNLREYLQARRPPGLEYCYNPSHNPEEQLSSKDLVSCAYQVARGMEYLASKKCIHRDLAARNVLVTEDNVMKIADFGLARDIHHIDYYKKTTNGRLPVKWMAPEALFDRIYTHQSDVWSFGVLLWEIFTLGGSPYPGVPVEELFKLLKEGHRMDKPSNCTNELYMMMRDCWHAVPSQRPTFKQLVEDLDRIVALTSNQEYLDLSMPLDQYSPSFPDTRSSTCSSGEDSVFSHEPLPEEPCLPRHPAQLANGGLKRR
Sequence of Protein kinase C zeta type (Q05513 whole entry): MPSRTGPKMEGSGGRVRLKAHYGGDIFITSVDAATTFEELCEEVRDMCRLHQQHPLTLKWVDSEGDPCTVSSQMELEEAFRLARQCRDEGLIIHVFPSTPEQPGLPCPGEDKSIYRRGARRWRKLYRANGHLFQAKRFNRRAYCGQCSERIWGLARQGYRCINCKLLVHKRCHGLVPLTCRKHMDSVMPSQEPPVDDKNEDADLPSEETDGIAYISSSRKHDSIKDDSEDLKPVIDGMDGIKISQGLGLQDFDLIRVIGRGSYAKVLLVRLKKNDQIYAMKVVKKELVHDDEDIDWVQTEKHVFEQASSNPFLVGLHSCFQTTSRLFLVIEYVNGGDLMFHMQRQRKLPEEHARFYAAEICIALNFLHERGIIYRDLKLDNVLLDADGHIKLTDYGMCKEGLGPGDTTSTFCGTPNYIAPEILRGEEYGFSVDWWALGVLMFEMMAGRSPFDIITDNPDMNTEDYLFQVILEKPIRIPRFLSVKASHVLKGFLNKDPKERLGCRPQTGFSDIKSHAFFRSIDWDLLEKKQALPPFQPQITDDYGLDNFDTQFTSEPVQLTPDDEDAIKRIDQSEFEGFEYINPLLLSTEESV
Sequence of Tyrosine-protein kinase Fgr (P09769 whole entry): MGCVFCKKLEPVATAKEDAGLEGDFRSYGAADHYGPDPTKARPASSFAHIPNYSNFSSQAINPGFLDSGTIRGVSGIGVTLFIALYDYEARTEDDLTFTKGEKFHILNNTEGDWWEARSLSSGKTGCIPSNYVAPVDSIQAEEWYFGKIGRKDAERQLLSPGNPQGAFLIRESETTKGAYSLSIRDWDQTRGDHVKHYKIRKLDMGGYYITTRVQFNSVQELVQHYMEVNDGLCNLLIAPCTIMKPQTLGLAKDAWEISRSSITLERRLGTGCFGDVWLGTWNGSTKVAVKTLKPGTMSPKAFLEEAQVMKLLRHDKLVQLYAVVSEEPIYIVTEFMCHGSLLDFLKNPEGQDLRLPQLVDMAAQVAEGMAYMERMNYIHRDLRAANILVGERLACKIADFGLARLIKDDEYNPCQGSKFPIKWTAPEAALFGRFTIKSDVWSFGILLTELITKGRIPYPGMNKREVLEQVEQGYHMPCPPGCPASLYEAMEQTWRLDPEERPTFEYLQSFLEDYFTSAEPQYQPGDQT

C[C@H](Nc1nc(Nc2cn(C)cn2)c2cc[nH]c2n1)c1ncc(F)cn1
IC50 [1]: 260 nM | inhibition [2]: Dose-dependent effect | IC50 [3]: 22 nM | TGI [4]: Dose-dependent effect | half-life [5]: 1.6 h | IC50 [6]: > 30000 nM | inhibition [7]: Dose-dependent effect | IC50 [8]: 200 nM | inhibition [9]: Active | Activity [10]: 3.1% | AUC [11]: 45 µM·h | IC50 [12]: 50 nM | IC50 [13]: 50 nM | inhibition in vivo at 10 mg/kg [14]: 50% | clearance [15]: 36 mL/min/kg | GI50 [16]: 1800 nM | IC50 [17]: 46 nM | IC50 [18]: 33 nM | IC50 [19]: 2000 nM | inhibition [20]: Dose-dependent effect | Vd [21]: 1.9 L/kg | IC50 [22]: 63 nM | bioavailability [23]: 64% | inhibition in vivo at 10 mg/kg [24]: 77% | Vd [25]: 2.2 L/kg
